From ChEMBL document CHEMBL1143407, “In vivo efficacy and pharmacokinetics of voriconazole in an animal model of dermatophytosis” (Antimicrob Agents Chemother, 2007) come the findings set out here.

A word on the MIC: it is the lowest concentration that inhibits growth of the organism. Read a high MIC as a less susceptible organism. The term Cmax denotes the maximum level reached in the sampled fluid or tissue.

The nature of data set [1]: Drug level in guinea pig whole blood at 20 mg/kg/day, po after 3 hrs. Type of data set: ADME, organism-based, Cavia porcellus. On the set-up: route oral. The following applies: read-out: Drug uptake. In a few lines: (§1)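 Day 14: three infected guinea pigs received the twelfth 20 mg/kg oral gavage dose. Whole blood was drawn from the eye vein hourly from 1 h. 3-mm full-thickness punch biopsies were taken hourly from the lesion margin over 3 h. Blood was precipitated with acetonitrile. Biopsies were extracted 6 h in acetonitrile-ammonium phosphate with freeze-thaw cycles. Total drug was measured by isocratic RP-18 HPLC (LLOQ 0.2 μg/ml).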

Data set [2] is described as follows: Drug level in guinea pig skin biopsy specimen at 20 mg/kg/day, po after 3 hrs. Type of data set: ADME, organism-based, Cavia porcellus, Zone of skin. On the set-up: route oral. To be noted: read-out: Drug uptake. The gist of the method:
as §1

The subject of data set [3] is Nannizzia gypsea. As to the kind of experiment: Antimicrobial activity against Microsporum gypseum. The class given is functional.
Data set [4] deals with Nannizzia nana. As to the kind of experiment: Antimicrobial activity against Microsporum nanum. Type of data set: functional.
Data set [5] deals with Microsporum canis. Briefly: Antifungal activity against Microsporum canis infected in guinea pig dermatophytosis model assessed as colony count per specimen at 20 mg/kg/day, po administered 12 days measured after 17 days. Type of data set: functional. The gist of the method:
(§2)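 Female guinea pigs (418 to 482 g) were inoculated on shaved skin with M. canis clinical-isolate microconidia at about 8 × 10⁵ conidia/ml. Oral solution was given by gavage at 20 mg/kg/day on days 3 to 14; controls were untreated (n = 8 per group). Skin scrapings were cultured on SAB with cycloheximide/chloramphenicol for 28 days and CFU per specimen counted. Groups were compared by Wilcoxon two-sample test.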

Data set [6] has as its system Paraphyton cookei. Briefly: Antimicrobial activity against Microsporum cookei. Type of data set: functional.
Data set [7] can be described thus: Cmax in guinea pig skin biopsy specimen at 20 mg/kg/day, po after 3 hrs. The class given is ADME, organism-based, Cavia porcellus, Zone of skin. More on the design: dose 20 mg/kg/day, route oral. The gist of the method:
as §1

Data set [8] in a line: Cmin in guinea pig skin biopsy specimen at 20 mg/kg/day, po after 3 hrs. The following applies: read-out: Cmin. More on the design: route oral. Type of data set: ADME, organism-based, Cavia porcellus, Zone of skin. The gist of the method:
as §1

Data set [9] is described as follows: Cmin in guinea pig whole blood at 20 mg/kg/day, po after 3 hrs. The class given is ADME, organism-based, Cavia porcellus. More on the design: route oral. The following applies: read-out: Cmin. The gist of the method: as §1
In data set [10] the test system is Microsporum audouinii. Briefly: Antimicrobial activity against Microsporum audouinii. Type of data set: functional.
The subject of data set [11] is Microsporum canis. As to the kind of experiment: Antifungal activity against Microsporum canis infected in guinea pig dermatophytosis model assessed as colony count per specimen at 20 mg/kg/day, po after 7 days. Type of data set: functional. In a few lines: as §2
Data set [12] can be described thus: Cmax in guinea pig whole blood at 20 mg/kg/day, po after 3 hrs. The class given is ADME, organism-based, Cavia porcellus. More on the design: dose 20 mg/kg/day, route oral. The gist of the method:
as §1

Data set [13] deals with Microsporum canis. Briefly: Antifungal activity against Microsporum canis infected in guinea pig dermatophytosis model assessed as colony count per specimen at 20 mg/kg/day, po after 3 days. The class given is functional. In a few lines: as §2
Data set [14] is described as follows: Cmax in guinea pig skin at 20 mg/kg/day, po after 3 hrs. Type of data set: ADME, organism-based, Cavia porcellus, Zone of skin. More on the design: dose 20 mg/kg/day, route oral. In a few lines: as §1
Data set [15] relates to Microsporum distortum. Briefly: Antimicrobial activity against Microsporum distortum. Type of data set: functional.
In data set [16] the test system is Microsporum canis. As to the kind of experiment: Antifungal activity against Microsporum canis infected in guinea pig dermatophytosis model assessed as colony count per specimen at 20 mg/kg/day, po administered 12 days measured after 14 days. Type of data set: functional. In a few lines: as §2
The nature of data set [17]: Drug level in guinea pig interstitial fluid at 20 mg/kg/day, po after 3 hrs. The class given is ADME, organism-based, Cavia porcellus. On the set-up: route oral. To be noted: read-out: Drug uptake. The gist of the method: (§3)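 Day 14: the first three treated guinea pigs, infected and dosed as above, were studied under anesthesia. Dermal microdialysis catheters were placed in normal and inoculated skin and perfused with isotonic NaCl at 1 μl/min. Probes were calibrated beforehand by retrodialysis (5 and 10 μg/ml). Dialysates were collected every 30 min for 3 h after the twelfth 20 mg/kg oral dose. Unbound level = 100 × C_dialysate/RR, by isocratic RP-18 HPLC.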

Data set [18] relates to Microsporum canis. As to the kind of experiment: Antimicrobial activity against Microsporum canis. The class given is functional. The gist of the method:
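MIC was determined by CLSI M38-A broth dilution, modified to use 10⁵ CFU/ml inoculum and 10 days incubation at 25°C. The organism was a clinical M. canis isolate, tested in triplicate.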

Data set [19] can be described thus: Cmax in guinea pig interstitial fluid at 20 mg/kg/day, po after 3 hrs. The class given is ADME, organism-based, Cavia porcellus. More on the design: dose 20 mg/kg/day, route oral. In a few lines:
as §3

Converted amounts (≈) assume the structure as drawn.

Consider `C[C@@H](c1ncncc1F)[C@](O)(Cn1cncn1)c1ccc(F)cc1F` [VORICONAZOLE], for which the concentration at 3 h is 6300 ng/mL in data set [1]; 18300 ng/g in data set [2]; 9100 ng/g in data set [8]; 4000 ng/mL in data set [9]; 1400 ng/mL in data set [17]. Moreover, the MIC in data set [3] was found to be 0.01 µg/mL (≈ 0.0286 µM); in [4], 0.01 µg/mL (≈ 0.0286 µM); in [6], 0.01 µg/mL (≈ 0.0286 µM); in data set [10], 0.01 µg/mL (≈ 0.0286 µM); in data set [15], 0.01 µg/mL (≈ 0.0286 µM); in data set [18], 0.25 µg/mL (≈ 0.716 µM). The Activity in data set [5] was determined as 0.2; in data set [11], 4.1; in data set [13], 6.4; in [16], 0.3. Besides, the Cmax was found to be 35900 ng/g in data set [7], 7700 ng/mL in data set [12], 28100 ng/g in data set [14] and 2000 ng/mL in [19].
